Screening results (PubChem)
Most compounds without a hit are left out; they make up all but 1% or so of the library.
FID counter: compounds displacing fluorescent DNA intercalator, primary screen, artefact control for HCV NS3 helicase inhibitor project, biochemical, FID fluorescence; DNA fluorescent intercalator displacement; inhibition, % at 7.9 µM; actives 0.17% (n = 290,000); in the data active = inhibition above about 37%;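 note: higher means more ethidium bromide displaced from hairpin DNA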
PvdQ inh: P. aeruginosa PvdQ acylase inhibitors, primary screen, biochemical, fluorescence, plate reader and imaging, single point; PvdQ acylase [Pseudomonas aeruginosa LESB58]; purified PvdQ acylase; inhibition, % at 10 µM; actives 0.063% (n = 340,000); in the data active = inhibition above about 30%, passing the limit was not always enough
VIM-2 inh: VIM-2 metallo-beta-lactamase inhibitors, primary screen, biochemical, epi-absorbance readout, Pseudomonas aeruginosa enzyme; purified VIM-2, nitrocefin hydrolysis, epi-absorbance fluorescence; inhibition, % at 5.6 µM; actives 0.89% (n = 290,000); AID 1527, 2009;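 active = inhibition above the mean of all tested compounds plus 3 SD, cutoff set per screening run, cut at about 7.5% in these data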;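 note: red hydrolysis product quenches plate fluorescence so inhibitors raise well fluorescence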
RAD54 branch: inhibitors of human RAD54 branch migration, primary screen, biochemical, fluorescence, single point. RAD54 Holliday junction branch migration, FAM/BHQ fluorescence. inhibition, % at 10.4 µM. actives 0.14% (n = 360,000);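 active = mean normalized replicate activity at least 40 and at least half of replicates scoring 40 or more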;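 note: inhibitors cause a drop in the FAM fluorescence signal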
Target sequence (Q92698 whole entry, looked up): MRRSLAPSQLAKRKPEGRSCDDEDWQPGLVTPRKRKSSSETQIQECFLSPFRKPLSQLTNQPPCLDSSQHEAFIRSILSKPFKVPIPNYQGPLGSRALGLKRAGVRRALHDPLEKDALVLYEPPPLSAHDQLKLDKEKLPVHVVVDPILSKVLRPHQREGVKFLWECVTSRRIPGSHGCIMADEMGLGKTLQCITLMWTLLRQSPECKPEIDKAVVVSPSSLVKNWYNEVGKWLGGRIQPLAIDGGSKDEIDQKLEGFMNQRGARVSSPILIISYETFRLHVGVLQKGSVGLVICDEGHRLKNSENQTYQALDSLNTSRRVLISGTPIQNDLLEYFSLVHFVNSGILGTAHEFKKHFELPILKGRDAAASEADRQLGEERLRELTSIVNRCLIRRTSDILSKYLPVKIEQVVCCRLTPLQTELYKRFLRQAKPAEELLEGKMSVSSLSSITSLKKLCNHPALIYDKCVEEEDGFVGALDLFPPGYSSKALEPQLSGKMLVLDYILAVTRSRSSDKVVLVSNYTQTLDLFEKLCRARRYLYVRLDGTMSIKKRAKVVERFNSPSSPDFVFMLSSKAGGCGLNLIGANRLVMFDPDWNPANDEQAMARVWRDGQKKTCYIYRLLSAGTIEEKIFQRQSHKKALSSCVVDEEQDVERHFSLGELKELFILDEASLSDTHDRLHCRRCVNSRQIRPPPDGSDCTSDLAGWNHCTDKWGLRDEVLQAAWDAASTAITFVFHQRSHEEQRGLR
IMP-1 inhibitor: IMP-1 metallo-beta-lactamase inhibitors, primary screen, biochemical, epi-absorbance readout, Pseudomonas aeruginosa enzyme | purified IMP-1, nitrocefin hydrolysis, epi-absorbance fluorescence | actives 0.45% (n = 290,000) | metallo-beta-lactamase IMP-1 (Pseudomonas aeruginosa) | inhibition, % at 5.6 µM;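 active = inhibition above the mean plus 3 SD of all compounds in the same screening run, cut at about 4.5% in these data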
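assay system = purified recombinant IMP-1 metallo-beta-lactamase enzyme | schedule = 15 min preincubation plus 25 min reaction at 25 °C | signal = Epi-absorbance fluorescence, 480 nm excitation, 530 nm emission | read-out basis = percent inhibition from optical density relative to buffer-blank wells | controls = IMP-1 with DMSO as 0%, enzyme-free DMSO as 100%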
A number is an active result; n = inactive; x = no result shown.

SMILES	FID counter	PvdQ inh	VIM-2 inh	RAD54 branch	IMP-1 inhibitor
C[C@H](NC(=O)C[C@H]1C[C@@H]2c3cc(NC(=O)Cc4ccncc4)ccc3O[C@@H]2[C@H](CO)O1)c1ccccc1	x	x	x	n	x
COc1cccc(Cn2c(=O)c3ccccc3n3nc(C)cc23)c1	n	n	9.1	x	n
CCOC(=O)c1c(NC(=O)CN(C)C2CCN(C)CC2)sc(C(=O)Nc2ccccc2)c1C	37.0	n	n	x	n
C[n+]1ccc(/C=C/c2ccc(Br)cc2)cc1	n	n	n	n	8.3
O=[N+]([O-])c1ccc(N2CCNCC2)cc1Sc1nc2ccccc2[nH]1	40	n	n	x	n
O=C(Cc1ccc(-c2ccccc2)cc1)Nc1ncccc1O	n	n	n	n	33
Cc1nc2nc(-c3cccnc3)nn2c(C)c1Cl	n	n	10.6	n	n
O=C(NCCCn1ccnc1)C(=O)NCC1OCCN1S(=O)(=O)c1ccc(F)cc1 (stereo not given)	n	n	n	n	10.3
COc1ccccc1Oc1ccc2c(c1)C(=O)N(c1ccc(Br)c3cccnc13)C2=O	n	n	n	n	4.9
C[C@H]1CN([C@@H](C)CO)C(=O)c2cccc(NC(=O)C3CCOCC3)c2O[C@H]1CN(C)C(=O)Nc1ccccc1	x	x	x	n	x
COc1ccc(NC(=O)Nc2cccc3c2O[C@@H](CN(C)C(=O)NC2CCCCC2)[C@@H](C)CN([C@H](C)CO)C3=O)cc1	x	x	x	n	x
C=CCOc1ccc(CNn2c(C)n[nH]c2=S)cc1OC	n	n	n	n	n
Cc1c(C)n(CCc2ccccc2)c2ncnc(NN)c12	n	n	7.8	n	n
COc1cccc(Nc2nc(-c3sc(NC(=O)CC(C)C)nc3C)cs2)c1	n	n	n	n	5.9
COC(=O)C[C@H]1C=C[C@@H](NS(=O)(=O)c2ccccc2F)[C@@H](CO)O1	x	x	x	n	x
COc1ccc(OCC(O)Cn2c(=N)n(Cc3ccccc3)c3ccccc32)cc1 (stereo not given)	48	n	n	n	n
O=C(CSc1nnnn1-c1ccc(F)cc1)Nc1nc2ccccc2s1	n	n	n	n	4.7
CCC(=O)Nc1ccc2c(c1)OC[C@H](C)N(Cc1ccncc1)C[C@@H](C)[C@@H](OC)CN(C)C2=O	x	x	x	n	x
C[C@@H]1CN([C@H](C)CO)C(=O)c2cc(NC(=O)Cc3ccccc3)ccc2O[C@@H](C)CCCCO[C@H]1CN(C)C(=O)c1ccccc1	x	x	x	n	x
O=S(=O)(N[C@H]1CC[C@@H](CCn2cc(-c3ccccc3F)nn2)O[C@@H]1CO)c1ccc(Cl)cc1	x	x	x	n	x
CO[C@@H]1CN(C)C(=O)c2ccc(NC(=O)c3ccccc3)cc2OC[C@H](C)N(CC2CC2)C[C@@H]1C	x	x	x	n	x
Cc1cccc(NC(=O)Cc2ccc(-c3ccccc3)cc2)n1	n	n	n	n	12
O=C(Nc1ccc2c(c1)OCO2)c1cc2nc(C3CC3)cc(C(F)(F)F)n2n1	n	n	n	n	n
O=C(Nc1ccc(Cl)cc1)N(Cc1nnc2n1CCCCC2)c1ccccc1	n	n	n	n	5.4
CNC[C@@H]1Oc2ncc(C#Cc3ccc(OC)c(OC)c3)cc2C(=O)N([C@H](C)CO)C[C@@H]1C	x	x	x	n	x
SMILES	FID counter	PvdQ inh	VIM-2 inh	RAD54 branch	IMP-1 inhibitor
O=C1NC(=O)/C(=C\c2ccc(O)cc2O)S1	n	n	n	x	6.0
C[C@@H]1CN([C@H](C)CO)C(=O)c2cc(-c3ccc(F)cc3)cnc2O[C@H]1CN(C)CC1CCCC1	x	x	x	n	x
Cc1ccc(S(=O)(=O)Nc2cccc3c2O[C@H](CN(C)S(=O)(=O)c2ccccc2)[C@H](C)CN([C@H](C)CO)C3=O)cc1	x	x	x	n	x
CCN(CC)c1ccc2nc3ccc(N)cc3[n+](-c3ccccc3)c2c1	x	n	x	85	x
CN(C)CC(=O)Nc1ccc2c(c1)[C@H]1C[C@H](CC(=O)NCc3ccncc3)O[C@H](CO)[C@H]1O2	x	x	x	n	x
COc1cccc2c1cc1c(=O)n(CC(=O)NCCCN3CCCCC3)nc(C)n12	n	n	9.2	n	n
CC(c1ccccc1)C1CC(=O)N(c2cc(Cl)ccn2)C1=O (stereo not given)	n	n	n	n	14.7
COC(=O)c1c(/N=C/N(C)C)sc2c1CCN(c1ncc(C(F)(F)F)cc1Cl)C2	n	n	n	n	5.0
Cc1ccc(S(=O)(=O)Nc2ccc3c(c2)CC(=O)N([C@H](C)CO)C[C@@H](C)[C@@H](CN(C)Cc2ccc(Oc4ccccc4)cc2)O3)cc1	x	x	x	n	x
Clc1ccccc1Nc1nnc(-c2ccncc2)s1	n	n	n	x	n
O=C(Nc1ccc2c(c1)OCCO2)c1cc(-c2ccccc2)nc2ccccc12	n	n	n	n	n
COc1cccc(Cn2c(=O)sc3ccccc3c2=O)c1	n	n	n	x	n
Cc1noc(C)c1NC(=O)N(C)C[C@@H]1OCCCC[C@H](C)Oc2ccc(NC(=O)c3ccccc3)cc2C(=O)N([C@@H](C)CO)C[C@H]1C	x	x	x	n	x
CCOC(=O)c1ccc2c(c1)n(CC)c(/C=C/N(C)c1ccccc1)[n+]2CC	n	n	n	n	n
CCCCN(CC)CCNC(=O)c1cc2c(-c3ccccc3F)nn(C)c2s1	n	n	9.3	n	n
CN(C)c1nc(N)nc(Cn2ccnc2)n1	n	n	8.8	n	n
Cc1ccccc1NC(=O)c1ccc(NC(=O)C2CCCO2)cc1 (stereo not given)	n	n	n	n	n
COc1cccc(C(c2nnnn2CS(=O)(=O)c2ccc(C)cc2)N2CCN(C)CC2)c1OC (stereo not given)	40.9	n	n	n	n
O=C1Nc2ccccc2S/C1=C/Nc1cccc(Cl)c1	n	n	7.8	n	n
